Test results reported in ChEMBL document CHEMBL3102806, “1,2,4-Triazole/oxime hybrids as new strategy for nitric oxide donors: Synthesis, anti-inflammatory, ulceroginicity and antiproliferative activities” (Eur J Med Chem, 2014).

Experiments:
Rattus norvegicus [1] = test: Ulcerogenic activity in albino rat carrageenan-induced paw edema model assessed as ulcer index at 0.28 mmol/kg, po (reference value: 0.60 +/- 0.05); type: toxicity, organism-based; conditions: in vivo
In short: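 Rats given the compound orally at 0.28 mmol/kg, suspended in 0.5% aqueous CMC; vehicle-only control, n = 4 per group. Gastric ulcers graded by area: I (<1 mm²), II (1–3 mm²), III (>3 mm²). Ulcer index = 1×(level I count) + 2×(level II) + 3×(level III). Mean ± SEM, one-way ANOVA versus control.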

Rattus norvegicus [2] = test: Antiinflammatory activity in albino rat assessed as inhibition of carrageenan-induced paw edema at 0.28 mmol/kg, po administered 30 mins prior to carrageenan-challenge measured after 4 hrs relative to control; type: functional
In short: (§1)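 Male albino rats in groups of four were fasted 24 h with water allowed. Dosing was oral at 0.28 mmol/kg, suspended in 0.5% w/v CMC; controls got CMC alone. After 30 min, 0.1 ml of 1% carrageenan in saline went subplantar into the right hind paw and saline into the left. Paw thickness was read by caliper before and at 1–5 h. % inhibition = [(VR−VL)control−(VR−VL)treated]/(VR−VL)control ×100. Mean ± SEM, n = 4, one-way ANOVA vs control.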

Rattus norvegicus [3] = test: Antiinflammatory activity in albino rat assessed as inhibition of carrageenan-induced paw edema at 0.28 mmol/kg, po administered 30 mins prior to carrageenan-challenge measured after 5 hrs relative to control; type: functional; in short: as §1
Rattus norvegicus [4] = test: Antiinflammatory activity in albino rat assessed as inhibition of carrageenan-induced paw edema at 0.28 mmol/kg, po administered 30 mins prior to carrageenan-challenge measured after 3 hrs relative to control; type: functional; in short: as §1
Rattus norvegicus [5] = test: Antiinflammatory activity in albino rat assessed as inhibition of carrageenan-induced paw edema at 0.28 mmol/kg, po administered 30 mins prior to carrageenan-challenge measured after 1 hr relative to control; type: functional; in short: as §1
Rattus norvegicus [6] = test: Gastrointestinal toxicity in albino rat carrageenan-induced paw edema model assessed as loss of morphology of glandular structures at 0.28 mmol/kg, po by hematoxylin and eosin staining-based light microscopic analysis; type: organism-based; conditions: in vivo
In short: (§2)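 Rats were dosed orally at 0.28 mmol/kg, suspended in 0.5% aqueous CMC; vehicle-only animals served as controls. After ulcer scoring, stomach sections were stained with haematoxylin and eosin: acid-alcohol differentiation, then 1% eosin for 10 min. Sections were dehydrated, cleared in xylene, mounted and examined by light microscopy.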

Rattus norvegicus [7] = test: Gastrointestinal toxicity in albino rat carrageenan-induced paw edema model assessed as decrease in thickness of gastric mucosa with marked loss of mucosal membrane at areas of ulceration at 0.28 mmol/kg, po by hematoxylin and eosin staining-based light microscopic analysis; type: organism-based; conditions: in vivo; in short: as §2
Rattus norvegicus [8] = test: Antiinflammatory activity in albino rat assessed as inhibition of carrageenan-induced paw edema at 0.28 mmol/kg, po administered 30 mins prior to carrageenan-challenge measured after 2 hrs relative to control; type: functional; in short: as §1
Rattus norvegicus [9] = test: Gastrointestinal toxicity in albino rat carrageenan-induced paw edema model assessed as appearance of ulcer at 0.28 mmol/kg, po by hematoxylin and eosin staining-based light microscopic analysis; type: organism-based; conditions: in vivo; in short: as §2
[10] = Induction of nitric oxide release in phosphate buffer at 10^-4 M at pH 7.4 after 5 hrs by Griess colorimetric method in presence of N-acetylcysteine; type: physicochemical; conditions: pH 7.4, 5 h, 100 µM
In short: (§3)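 Final drug concentration 10^-4 M, added from DMF into 1:1 50 mM phosphate buffer (pH 7.4)/MeOH containing 5 × 10^-4 M N-acetylcysteine, at 37 °C. Nitrite read with Griess reagent after 10 min at room temperature, absorbance at 546 nm. Calibration with sodium nitrite standards (10–80 nmol/ml). Reported as mol NO per mol, n = 4 reaction mixtures.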

Rattus norvegicus [11] = test: Gastrointestinal toxicity in albino rat carrageenan-induced paw edema model assessed as acute inflammatory cell infiltrating its whole thickness at 0.28 mmol/kg, po by hematoxylin and eosin staining-based light microscopic analysis; type: organism-based; conditions: in vivo; in short: as §2
Rattus norvegicus [12] = test: Gastrointestinal toxicity in albino rat carrageenan-induced paw edema model assessed as severe atrophic gastritis and gland atrophy at 0.28 mmol/kg, po by hematoxylin and eosin staining-based light microscopic analysis; type: organism-based; conditions: in vivo; in short: as §2
[13] = Induction of nitric oxide release in phosphate buffer at 10^-4 M at pH 7.4 after 2 hrs by Griess colorimetric method in presence of N-acetylcysteine; type: physicochemical; conditions: pH 7.4, 2 h, 100 µM; in short: as §3
[14] = Induction of nitric oxide release in phosphate buffer at 10^-4 M at pH 7.4 after 1 hr by Griess colorimetric method in presence of N-acetylcysteine; type: physicochemical; conditions: pH 7.4, 1 h, 100 µM; in short: as §3
[15] = Induction of nitric oxide release in phosphate buffer at 10^-4 M at pH 7.4 after 3 hrs by Griess colorimetric method in presence of N-acetylcysteine; type: physicochemical; conditions: pH 7.4, 3 h, 100 µM; in short: as §3
[16] = Induction of nitric oxide release in phosphate buffer at 10^-4 M at pH 7.4 after 4 hrs by Griess colorimetric method in presence of N-acetylcysteine; type: physicochemical; conditions: pH 7.4, 4 h, 100 µM; in short: as §3
[17] = Induction of nitric oxide release in HCl buffer at 10^-4 M at pH 1 after 1 hr by Griess colorimetric method in presence of N-acetylcysteine; type: physicochemical; conditions: pH 1, 1 h, 100 µM
In short: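 Same Griess nitrite procedure at 10^-4 M final drug with N-acetylcysteine at 37 °C, but with 0.1 N HCl (pH 1) in place of the pH 7.4 phosphate buffer. Absorbance at 546 nm against a sodium nitrite calibration curve.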

Rattus norvegicus [18] = test: Gastrointestinal toxicity in albino rat carrageenan-induced paw edema model assessed as capillary vasodilatation of lamina propria associated with accumulation of edema fluid at 0.28 mmol/kg, po by hematoxylin and eosin staining-based light microscopic analysis; type: organism-based; conditions: in vivo; in short: as §2
[19] = Induction of nitric oxide release in phosphate buffer at 10^-4 M at pH 7.4 after 6 hrs by Griess colorimetric method in presence of N-acetylcysteine; type: physicochemical; conditions: pH 7.4, 6 h, 100 µM; in short: as §3
Rattus norvegicus [20] = test: Gastrointestinal toxicity in albino rat carrageenan-induced paw edema model assessed as apoptotic glandular epithelial cells at 0.28 mmol/kg, po by hematoxylin and eosin staining-based light microscopic analysis; type: organism-based, Epithelial cell; conditions: in vivo; in short: as §2
Rattus norvegicus [21] = test: Gastrointestinal toxicity in albino rat carrageenan-induced paw edema model assessed as destruction of surface epithelium and epithelial lining of gastric pits at 0.28 mmol/kg, po by hematoxylin and eosin staining-based light microscopic analysis; type: organism-based, Stomach; conditions: in vivo; in short: as §2

Structure (SMILES) | UI (Rattus norvegicus [1]) | inhibition in vivo at 280 µmol/kg (Rattus norvegicus [2]) [%] | inhibition in vivo at 280 µmol/kg (Rattus norvegicus [3]) [%] | inhibition in vivo at 280 µmol/kg (Rattus norvegicus [4]) [%] | inhibition in vivo at 280 µmol/kg (Rattus norvegicus [5]) [%] | Activity (Rattus norvegicus [7]) | inhibition in vivo at 280 µmol/kg (Rattus norvegicus [8]) [%] | Activity [10] [mol/mol] | Activity (Rattus norvegicus [11]) | Activity (Rattus norvegicus [12]) | Activity [13] [mol/mol] | Activity [14] [mol/mol] | Activity [15] [mol/mol] | Activity [16] [mol/mol] | Activity [17] | Activity (Rattus norvegicus [18]) | Activity [19] [mol/mol] | also measured
C=CCn1c(SCC(=O)Nc2ccc(C(C)=O)cc2)nnc1-c1ccc(OC)c(OC)c1 | 2.45 | 70 | 64 | 58 | 56 | Toxic | 57 |  |  |  |  |  |  |  |  |  |  | Activity (Rattus norvegicus [6]): Toxic
C=CCn1c(SCC(=O)Nc2ccc(/C(C)=N/O)cc2)nnc1-c1ccc(OC)c(OC)c1 | 0.25 | 79 | 79 | 70 | 53 |  | 56 | 0.27 | Non-toxic | Non-toxic | 0.16 | 0.13 | 0.32 | 0.35 | Not Active | Non-toxic | 0.26 | Activity (Rattus norvegicus [9]): Non-toxic
C=CCn1c(SCC(=O)Nc2ccc(/C(C)=N/O)cc2)nnc1-c1cc(OC)c(OC)c(OC)c1 | 0.75 | 72 | 64 | 62 | 49 |  | 53 | 0.18 |  |  | 0.15 | 0.11 | 0.19 | 0.24 | Not Active |  | 0.16 | 
CCn1c(SCC(=O)Nc2ccc(/C(C)=N/O)cc2)nnc1-c1ccccc1 | 1.18 | 77 | 66 | 65 | 54 |  | 57 | 0.14 |  |  | 0.17 | 0.11 | 0.2 | 0.21 | Not Active |  | 0.12 | 
COc1ccc2c(c1)c(CC(=O)O)c(C)n2C(=O)c1ccc(Cl)cc1 [INDOMETHACIN] | 63.34 | 83 | 87 | 74 | 51 | Toxic | 67 |  | Toxic | Toxic |  |  |  |  |  | Toxic |  | Activity (Rattus norvegicus [20]): Toxic; Activity (Rattus norvegicus [21]): Toxic
